Experimental data: ChEMBL document CHEMBL3232870, “Discovery of 3-(4-methanesulfonylphenoxy)-N-[1-(2-methoxy-ethoxymethyl)-1H-pyrazol-3-yl]-5-(3-methylpyridin-2-yl)-benzamide as a novel glucokinase activator (GKA) for the treatment of type 2 diabetes mellitus” (Bioorg Med Chem, 2014)
pEC50: −log10 of the molar value.

Key:
[1] = biological target: T1, Hexokinase-4 (Homo sapiens, UniProt P35557); experiment: Activation of recombinant human pancreatic glucokinase using 10 mM glucose by spectrophotometry
T1 sequence (P35557 whole entry): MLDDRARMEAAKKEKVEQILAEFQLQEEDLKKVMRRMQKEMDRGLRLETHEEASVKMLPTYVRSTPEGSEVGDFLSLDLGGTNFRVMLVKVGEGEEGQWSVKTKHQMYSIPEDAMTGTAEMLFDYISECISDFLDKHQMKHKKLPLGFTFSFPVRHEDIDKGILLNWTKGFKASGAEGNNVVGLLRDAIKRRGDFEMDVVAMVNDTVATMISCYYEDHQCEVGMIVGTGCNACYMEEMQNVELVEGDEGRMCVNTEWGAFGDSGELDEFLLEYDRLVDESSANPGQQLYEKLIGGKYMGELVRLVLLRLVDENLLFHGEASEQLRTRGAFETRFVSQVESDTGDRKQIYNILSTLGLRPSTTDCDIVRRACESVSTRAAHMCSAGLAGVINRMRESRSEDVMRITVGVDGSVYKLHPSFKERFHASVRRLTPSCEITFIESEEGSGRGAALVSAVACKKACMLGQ
In short: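 Purified recombinant human pancreatic glucokinase, compounds in DMSO. Buffer: 25 mM HEPES pH 7.4, 10 mM glucose, 25 mM KCl, 1 mM MgCl2, 1 mM DTT, 1 mM ATP, 1 mM NADP, 2.5 U/mL G6PDH. Activity was expressed against DMSO-only control (100%). EC50 came from 12 concentrations fitted to a variable-slope sigmoidal curve. Values are means of three duplicate runs.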

[2] = test system: Hepatocyte; experiment: Induction of 2-Deoxy-D-[3H]-glucose uptake in rat Hepatocytes using 5.5 mM glucose after 4 hrs by liquid scintillation counting; format: functional
In short: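 Rat primary hepatocytes, isolated by collagenase liver perfusion, viability over 85%. Cells attached 36 h on collagen I in MEM with 10% FBS, then serum-starved 12 h. Incubated 4 h in serum-free MEM with 5.5 mM glucose and 2-deoxy-D-[3H]-glucose, with or without compound. Washed in ice-cold PBS, lysed in 0.1 N NaOH, scintillation counted, expressed as % increase over control.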

[3] = test system: Mus musculus; experiment: Antidiabetic activity in glucose-treated C57BL/J6 db/db mouse assessed as reduction of glucose AUC at 50 mg/kg, po preincubated for 30 mins followed by glucose challenge measured after 30 to 180 mins by oral glucose tolerance test relative to control; format: functional; set-up: scale not given: the % may be the effect or the level left; settings: in the assay text read “C57BL/J6 mouse” for “C57BL/J6 db/db mouse”
In short: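 Oral glucose tolerance test. Mice: eight-week-old male C57BL/6 or ten-week-old male C57BLKS/J db/db, fasted overnight with water. Compound or 0.5% methylcellulose vehicle given orally, then an oral 2 g/kg glucose challenge 30 min later. Tail-tip blood glucose was read just before and at 30, 60, 90, 120 and 180 min. AUC was calculated from the time–glucose curve; n = 6.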

[4] = test system: Mus musculus; experiment: Antidiabetic activity in glucose-treated C57BL/J6 mouse assessed as reduction of glucose AUC at 300 mg/kg, po preincubated for 30 mins followed by glucose challenge measured after 30 to 180 mins by oral glucose tolerance test relative to control; set-up: scale not given: the % may be the effect or the level left
[5] = test system: Mus musculus; experiment: Toxicity in fasting C57BL/J6 mouse assessed as glucose lowering effect at 30 mg/kg, po after 30 to 360 mins; format: organism-based; set-up: dose 30 mg/kg, route oral; settings: in vivo
In short: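 Eight-week-old male C57BL/6 mice were fasted 6 h with free access to water, then dosed orally with compound or 0.5% methylcellulose vehicle, with no glucose challenge. Blood glucose was followed up to 360 min, n = 6 per group.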

pEC50 [1]	Structure (SMILES)	fold change (FC) [2]	Activity [3] [%]	Activity [4] [%]	Activity [5]
6.99	Cc1cccnc1-c1cc(Oc2ccc(S(C)(=O)=O)cc2)cc(C(=O)Nc2nc(CC(=O)NC3CC3)cs2)c1	1.8	-3.1	–	–
6.67	Cc1cccnc1-c1cc(Oc2ccc(S(C)(=O)=O)cc2)cc(C(=O)Nc2nc(CN3CCOCC3)cs2)c1	2.1	–	–	–
8.30	CCNC(=O)Cc1csc(NC(=O)c2cc(Oc3ccc(S(C)(=O)=O)cc3)cc(-c3ncccc3C)c2)n1	2.54	-0.3	–	–
< 4.30	Cc1cccnc1-c1cc(Oc2ccc(S(C)(=O)=O)cc2)cc(C(=O)Nc2nc(CN3CCNCC3)cs2)c1	–	–	–	–
6.62	Cc1cccnc1-c1cc(Oc2ccc(S(C)(=O)=O)cc2)cc(C(=O)Nc2ncc(F)s2)c1	1.75	22.6	–	–
< 4.30	CCCNCc1csc(NC(=O)c2cc(Oc3ccc(S(C)(=O)=O)cc3)cc(-c3ncccc3C)c2)n1	–	–	–	–
8.10	COCC(C)NCc1csc(NC(=O)c2cc(Oc3ccc(S(C)(=O)=O)cc3)cc(-c3ncccc3C)c2)n1 (centres undefined)	1.72	–	–	–
6.97	C#CCNCc1csc(NC(=O)c2cc(Oc3ccc(S(C)(=O)=O)cc3)cc(-c3ncccc3C)c2)n1	2.35	–	–	–
7.02	Cc1cccnc1-c1cc(Oc2ccc(S(C)(=O)=O)cc2)cc(C(=O)Nc2nccs2)c1	1.98	29.8	–	–
6.16	Cc1cccnc1-c1cc(Oc2ccc(S(C)(=O)=O)cc2)cc(C(=O)Nc2nc(CN3CCN(C)CC3)cs2)c1	1.19	4.4	–	–
< 4.30	CCOCn1ccc(NC(=O)c2cc(Oc3ccc(S(C)(=O)=O)cc3)cc(-c3ncccc3C)c2)n1	–	–	–	–
–	CN(C)C(=N)NC(=N)N [METFORMIN]	–	–	29.9	–
5.13	COCCN(C)Cc1csc(NC(=O)c2cc(Oc3ccc(S(C)(=O)=O)cc3)cc(-c3ncccc3C)c2)n1	1.46	–	–	–
5.61	COCCN(CCOC)Cc1csc(NC(=O)c2cc(Oc3ccc(S(C)(=O)=O)cc3)cc(-c3ncccc3C)c2)n1	2.02	20.2	–	–
7.48	COC(CNCc1csc(NC(=O)c2cc(Oc3ccc(S(C)(=O)=O)cc3)cc(-c3ncccc3C)c2)n1)OC	1.92	–	–	–
< 4.30	CCN(CC)CCn1ccc(NC(=O)c2cc(Oc3ccc(S(C)(=O)=O)cc3)cc(-c3ncccc3C)c2)n1	–	–	–	–
6.36	Cc1cccnc1-c1cc(Oc2ccc(S(C)(=O)=O)cc2)cc(C(=O)Nc2ccn(CCN3CCOCC3)n2)c1	1.86	17.8	–	–
6.09	Cc1cccnc1-c1cc(Oc2ccc(S(C)(=O)=O)cc2)cc(C(=O)Nc2ccn(C)n2)c1	1.74	24.1	–	–
< 4.30	CCN(CC)Cc1csc(NC(=O)c2cc(Oc3ccc(S(C)(=O)=O)cc3)cc(-c3ncccc3C)c2)n1	–	–	–	–
–	N[C@@H](CC(=O)N1CCn2c(nnc2C(F)(F)F)C1)Cc1cc(F)c(F)cc1F [SITAGLIPTIN]	–	–	–	Non-toxic
6.33	Cc1cccnc1-c1cc(Oc2ccc(S(C)(=O)=O)cc2)cc(C(=O)Nc2nc(CNC(C)C)cs2)c1	1.47	2.2	–	–
